The target of assay [1] is UBE2F^NAc, N-terminally acetylated UBE2F (human) (UniProt Q969M7). The experiment in a line: ITC. Background: Isothermal titration calorimetry measures the heat released or taken up as one component is titrated into another.
In assay [2] the target is T1, DCNL5^P (DCNL5 PONY domain) (Homo sapiens, UniProt Q9BTE7).
T1 sequence (Q9BTE7 46-232 limits assumed): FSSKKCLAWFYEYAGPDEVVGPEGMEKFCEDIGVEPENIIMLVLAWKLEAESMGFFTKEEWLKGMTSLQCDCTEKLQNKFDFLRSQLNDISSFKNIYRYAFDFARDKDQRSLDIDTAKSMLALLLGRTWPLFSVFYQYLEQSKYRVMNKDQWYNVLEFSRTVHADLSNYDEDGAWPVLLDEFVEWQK
The assay can be described thus: ITC binding to DCNL5 PONY domain. Conditions: full-length UBE2F protein, pH 7.0, 16 °C. The method, boiled down: (§1)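 Buffer-matched by NAP-5 desalting into 25 mM HEPES, 125 mM NaCl, 1 mM BME, pH 7.0. N-terminally acetylated UBE2F in cell at 100 µM final, 16 °C. PONY domain (1 mM) injected as 2.5 µl, 5 s injections at 3 min intervals. Heats and Kd from fits of integrated data. At least two independent runs; values from one run.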

For assay [3], the target named is DCNL2^P (DCNL2 PONY domain) (Homo sapiens, UniProt Q6PH85). The assay can be described thus: ITC binding to DCNL2 PONY domain. The following applies: full-length UBE2F protein, pH 7.0, 16 °C. The method, boiled down: as §1
Sequence of DCNL2^P (DCNL2 PONY domain) (Q6PH85 60-248 limits assumed): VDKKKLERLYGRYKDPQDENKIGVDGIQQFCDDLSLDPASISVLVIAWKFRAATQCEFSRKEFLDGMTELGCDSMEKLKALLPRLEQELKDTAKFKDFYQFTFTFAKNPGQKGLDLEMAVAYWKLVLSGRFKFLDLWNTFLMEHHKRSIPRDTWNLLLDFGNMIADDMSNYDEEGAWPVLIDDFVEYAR
In assay [4] the target is DCNL1^P (DCNL1 PONY domain) (Homo sapiens, UniProt Q96GG9). The experiment in a line: ITC binding to DCNL1 PONY domain. The following applies: full-length UBE2F protein, pH 7.0, 16 °C. The method, boiled down: as §1
Sequence of DCNL1^P (DCNL1 PONY domain) (Q96GG9 60-248 limits assumed): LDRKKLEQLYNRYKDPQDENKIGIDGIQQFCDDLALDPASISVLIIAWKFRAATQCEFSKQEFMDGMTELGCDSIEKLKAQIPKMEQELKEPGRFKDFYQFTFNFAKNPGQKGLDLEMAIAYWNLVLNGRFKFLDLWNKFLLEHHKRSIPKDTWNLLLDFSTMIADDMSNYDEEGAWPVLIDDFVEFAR
In assay [5] the target is T2, DCNL4^P (DCNL4 PONY domain) (Homo sapiens, UniProt Q92564).
T2 sequence (Q92564 101-287 limits assumed): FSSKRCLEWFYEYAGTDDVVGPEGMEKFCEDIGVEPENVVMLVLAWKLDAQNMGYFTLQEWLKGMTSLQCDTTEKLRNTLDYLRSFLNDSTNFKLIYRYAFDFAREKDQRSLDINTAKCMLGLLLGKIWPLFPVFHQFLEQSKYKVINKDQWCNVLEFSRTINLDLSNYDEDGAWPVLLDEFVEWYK
The experiment in a line: ITC binding to DCNL4 PONY domain. The following applies: full-length UBE2F protein, pH 7.0, 16 °C. An outline of the steps:
as §1

For orientation: Kd means the equilibrium constant for the complex coming apart. High values mean lower affinity, low ones higher affinity.

For “DCNL3 PONY domain (DCNL3^P) (from UniProt Q8IWE4 86-304) (domain or fragment)”, the Kd in assay [1] came to 1000 nM. This counts as single-digit micromolar.

For the molecule “DCNL2 PONY domain (DCNL2^P) (from UniProt Q6PH85 62-259) (domain or fragment)”, the fold decrease in binding against DCNL3^P in assay [1] was 5 fold.

In turn, “DCNL1 PONY domain (DCNL1^P) (from UniProt Q96GG9 62-259) (domain or fragment)” had a fold decrease in binding against DCNL3^P in assay [1] of 5 fold.

B1: UBE2F^NAc: N-terminally acetylated human UBE2F, NEDD8 E2, expressed in insect cells (protein)
chain: MLTLASKLKRDDGLKGSRTAATASDSTRRVSVRDKLLVKEVAELEANLPCTCKVHFPDPNKLHCFQLTVTPDEGYYQGGKFQFETEVPDAYNMVPPKVKCLTKIWHPNITETGEICLSLLREHSIDGTGWAPTRTLKDVVWGLNSLFTDLLNFDDPLNIEAAEHHLRDKEDFRNKVDDYIKRYAR
modifications: N-terminal methionine retained and N-terminally acetylated; left off: His tag, C-terminal, state not stated
Regarding B1, the Kd entry in assay [2] and in assay [5] was “too high for us to measure” throughout. Further, the “fold decrease in binding relative to DCNL3^P” value in assay [3] and in assay [4] was 5 fold in each case.

B2: unacetylated UBE2F: UBE2F prepared in E. coli as SUMO fusion, unacetylated N-terminal Met (protein)
chain: B1 chain
modifications: left off: SUMO, N-terminal, cleaved
In the case of B2, the Kd result in assay [2] and in assay [5] was “could not measure binding” in each case. The “binding (ITC)” value in assay [3] and in assay [4] was “could not measure binding” each time.
